Laboratory results taken from ChEMBL document CHEMBL1137220, “2-(2-(dimethylaminomethyl)phenoxy)-5-iodophenylamine: an improved serotonin transporter imaging agent” (J Med Chem, 2004).
pKi: −log10 of the molar value. Values joined by “and” are separate entries in the source; they are usually repeats but may differ in a detail not shown here. Identical values can stand only once.

Tests used:
[1] = Biodistribution in rat lung was determined after 60 min of intravenous administration of the compound; [125I]- is used as radioactive isotope; format: ADME, organism-based; settings: in vivo, 1 h
Summary of the method: (§1)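 Rats under ether anesthesia, three per group, received 10 μCi tracer in 0.2 mL saline into the femoral vein. They were killed by cardiac excision under ether at each time point. Organs were removed, weighed and counted. Percent dose per organ was calculated against a 1%-of-injected-dose standard counted at the same time.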

[2] = Biodistribution in rat skin was determined after 120 min of intravenous administration of the compound; [125I]- is used as radioactive isotope; format: ADME, organism-based, Zone of skin; settings: in vivo, 2 h
Summary of the method: (§2)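 Rats, three per group, under ether anaesthesia, received 10 μCi of [¹²⁵I]-labelled tracer in 0.2 mL saline into the femoral vein. They were killed by cardiac excision under ether at each time point. Organs were removed, weighed and counted. Percent dose per organ was calculated against counts of a 1% aliquot of the injected dose (100-fold diluted) counted at the same time.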

[3] = Regional brain distribution in rat cerebellum was determined after 60 min of intravenous administration of the compound; [125I]- is used as radioactive isotope; format: ADME, tissue-based; settings: in vivo, 1 h
Summary of the method: (§3)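 Rats, three per group, injected with 10 μCi tracer in 0.2 mL saline via the femoral vein under ether anesthesia and killed by cardiac excision at the stated time. Cortex (frontal plus occipital), striatum, hippocampus, cerebellum and hypothalamus were dissected, weighed and gamma-counted. Values are % dose/g, calculated by comparison with counts of a 100-fold diluted aliquot of the injected dose.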

[4] = Distribution ratio in hypothalamus and cerebellum was determined after 120 min of intravenous administration of the compound; [125I]- is used as radioactive isotope; format: ADME, tissue-based; settings: rat, 2 h
Summary of the method: (§4)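 After femoral-vein injection of 10 μCi [¹²⁵I] tracer in 0.2 mL saline under ether anaesthesia (three rats per group), brain regions were dissected, weighed and counted: cortex (frontal plus occipital), hippocampus, hypothalamus and cerebellum. %dose/g was calculated against a diluted injected-dose standard. Ratio = (region − cerebellum)/cerebellum on a %dose/g basis, with cerebellum as the background region.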

[5] = Distribution ratio in striatum and cerebellum was determined after 30 min of intravenous administration of the compound; [125I]- is used as radioactive isotope; format: ADME, tissue-based; settings: rat, 0.5 h
Summary of the method: (§5)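 Rats, three per group, given 10 μCi tracer in 0.2 mL saline into the femoral vein under ether anesthesia, then killed by cardiac excision at the stated time. Brain regions were dissected, weighed and counted. Percent dose/g was calculated against a 1% diluted aliquot of the injected dose. The ratio is (region − cerebellum)/cerebellum on a % dose/g basis, with cerebellum as background.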

[6] = Distribution ratio in striatum and cerebellum was determined after 60 min of intravenous administration of the compound; [125I]- is used as radioactive isotope; format: ADME, tissue-based; settings: rat, 1 h; summary of the method: as §5
[7] = Biodistribution in rat lung was determined after 2 min of intravenous administration of the compound; [125I]- is used as radioactive isotope; format: ADME, organism-based; settings: in vivo; summary of the method: as §1
[8] = Distribution ratio in hypothalamus and cerebellum was determined after 6 hours of intravenous administration of the compound; [125I]- is used as radioactive isotope; format: ADME, tissue-based; settings: rat; summary of the method: as §5
[9] = Regional brain distribution in rat cortex was determined after 6 hours of intravenous administration of the compound; [125I]- is used as radioactive isotope; format: ADME; settings: in vivo; summary of the method: as §3
[10] = molecular target: Sodium-dependent dopamine transporter (Homo sapiens, UniProt Q01959); assay: Binding affinity for dopamine transporter expressed in […] cells; format: cell-based
Summary of the method: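 Membranes from confluent pig kidney LLC-PK₁ cells stably expressing the respective transporter, homogenized and pelleted, 30–40 μg protein. Incubated with 0.4 nM [¹²⁵I]IPT or [¹²⁵I]IDAM and 8–10 competitor concentrations (10⁻¹⁰ to 10⁻⁵ M) in 50 mM Tris-HCl pH 7.4, 120 mM NaCl, 0.1% BSA, 1 h at room temperature. Nonspecific binding was defined with 10 μM CFT for IPT and 1 μM IDAM for IDAM. Filtration, gamma counting, nonlinear regression for Ki.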

[11] = Biodistribution in rat skin was determined after 24 hours of intravenous administration of the compound; [125I]- is used as radioactive isotope; format: ADME, organism-based, Zone of skin; settings: in vivo; summary of the method: as §2
[12] = Biodistribution in rat thyroid was determined after 240 min of intravenous administration of the compound; [125I]- is used as radioactive isotope; format: ADME, organism-based, Thyroid gland; settings: in vivo, 4 h; summary of the method: as §2
[13] = Distribution ratio in hippocampus and cerebellum was determined after 120 min of intravenous administration of the compound; [125I]- is used as radioactive isotope; format: ADME, tissue-based; settings: rat, 2 h; summary of the method: as §4
[14] = Biodistribution in rat spleen was determined after 11 hours of intravenous administration of the compound; [125I]- is used as radioactive isotope; format: ADME, organism-based; settings: in vivo; summary of the method: as §2
[15] = Biodistribution in rat kidney was determined after 2 min of intravenous administration of the compound; [125I]- is used as radioactive isotope; format: ADME, organism-based; settings: in vivo; summary of the method: as §1
[16] = Biodistribution in rat kidney was determined after 6 hours of intravenous administration of the compound; [125I]- is used as radioactive isotope; format: ADME, organism-based; settings: in vivo; summary of the method: as §1
[17] = Distribution ratio in cortex and cerebellum was determined after 6 hrs of intravenous administration of the compound; [125I]- is used as radioactive isotope; format: ADME, tissue-based; settings: rat; summary of the method: as §4
[18] = Biodistribution in rat spleen was determined after 30 min of intravenous administration of the compound; [125I]- is used as radioactive isotope; format: ADME, organism-based; settings: in vivo, 0.5 h; summary of the method: as §2
[19] = Biodistribution in rat blood was determined after 6 hours of intravenous administration of the compound; [125I]- is used as radioactive isotope; format: ADME, organism-based; settings: in vivo; summary of the method: as §1
[20] = Regional brain distribution in rat hippocampus was determined after 30 min of intravenous administration of the compound; [125I]- is used as radioactive isotope; format: ADME, tissue-based; settings: in vivo, 0.5 h; summary of the method: as §3
[21] = Regional brain distribution in rat hippocampus was determined after 240 min of intravenous administration of the compound; [125I]- is used as radioactive isotope; format: ADME, tissue-based; settings: in vivo, 4 h; summary of the method: as §3
[22] = Biodistribution in rat spleen was determined after 240 min of intravenous administration of the compound; [125I]- is used as radioactive isotope; format: ADME, organism-based; settings: in vivo, 4 h; summary of the method: as §2
[23] = Biodistribution in rat heart was determined after 24 hours of intravenous administration of the compound; [125I]- is used as radioactive isotope; format: ADME, organism-based; settings: in vivo; summary of the method: as §1
[24] = Regional brain distribution in rat cortex was determined after 120 min of intravenous administration of the compound; [125I]- is used as radioactive isotope; format: ADME; settings: in vivo, 2 h; summary of the method: as §3
[25] = Biodistribution in rat kidney was determined after 240 min of intravenous administration of the compound; [125I]- is used as radioactive isotope; format: ADME, organism-based; settings: in vivo, 4 h; summary of the method: as §1
[26] = Regional brain distribution in rat hippocampus was determined after 2 min of intravenous administration of the compound; [125I]- is used as radioactive isotope; format: ADME, tissue-based; settings: in vivo; summary of the method: as §3
[27] = Biodistribution in rat spleen was determined after 6 hours of intravenous administration of the compound; [125I]- is used as radioactive isotope; format: ADME, organism-based; settings: in vivo; summary of the method: as §2
[28] = Regional brain distribution in rat striatum was determined after 240 min of intravenous administration of the compound; [125I]- is used as radioactive isotope; format: ADME, tissue-based; settings: in vivo, 4 h; summary of the method: as §3
[29] = Biodistribution in rat liver was determined after 120 min of intravenous administration of the compound; [125I]- is used as radioactive isotope; format: ADME, organism-based; settings: in vivo, 2 h; summary of the method: as §1
[30] = Biodistribution in rat lung was determined after 11 hours of intravenous administration of the compound; [125I]- is used as radioactive isotope; format: ADME, organism-based; settings: in vivo; summary of the method: as §1
[31] = Biodistribution in rat skin was determined after 240 min of intravenous administration of the compound; [125I]- is used as radioactive isotope; format: ADME, organism-based, Zone of skin; settings: in vivo, 4 h; summary of the method: as §2

Sodium-dependent dopamine transporter, sequence (Q01959 whole entry): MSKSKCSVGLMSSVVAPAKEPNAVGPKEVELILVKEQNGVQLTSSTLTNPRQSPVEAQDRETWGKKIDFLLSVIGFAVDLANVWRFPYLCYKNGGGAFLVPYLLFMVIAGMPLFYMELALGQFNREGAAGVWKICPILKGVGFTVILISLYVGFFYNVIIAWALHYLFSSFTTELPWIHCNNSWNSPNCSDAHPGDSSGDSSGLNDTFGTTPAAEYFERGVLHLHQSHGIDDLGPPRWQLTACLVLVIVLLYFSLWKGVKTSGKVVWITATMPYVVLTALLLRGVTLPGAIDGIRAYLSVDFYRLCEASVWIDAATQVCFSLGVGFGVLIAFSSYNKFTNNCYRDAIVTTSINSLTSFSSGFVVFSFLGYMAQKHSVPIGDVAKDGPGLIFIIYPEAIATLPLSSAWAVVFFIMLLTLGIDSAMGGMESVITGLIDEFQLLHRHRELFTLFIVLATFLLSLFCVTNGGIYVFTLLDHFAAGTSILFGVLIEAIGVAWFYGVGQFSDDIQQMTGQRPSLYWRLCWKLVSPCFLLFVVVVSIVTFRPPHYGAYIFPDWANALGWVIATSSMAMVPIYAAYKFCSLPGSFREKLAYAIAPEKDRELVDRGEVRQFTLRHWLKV

## CN(C)Cc1ccccc1Oc1ccc(I)cc1N
[1]
  Dose: 1.79%
[2]
  Dose: 12.5%
[3]
  Dose/g: 0.41%
[4]
  Dose/g: 3.49%
[5]
  Dose/g: 0.83%
[6]
  Dose/g: 1.51%
[7]
  Dose: 17.2%
[8]
  Dose/g: 2.64%
[9]
  Dose/g: 0.04%
[10]
  pKi: 6.51
[11]
  Dose: 4.02%
[12]
  Dose: 2.34%
[13]
  Dose/g: 2.19%
[14]
  Dose: 0.09%
[15]
  Dose: 4.27%
[16]
  Dose: 0.55%
[17]
  Dose/g: 0.58%
[18]
  Dose: 0.84%
[19]
  Dose: 3.29%
[20]
  Dose/g: 1.06%
[21]
  Dose/g: 0.2%
[22]
  Dose: 0.13%
[23]
  Dose: 0.02%
[24]
  Dose/g: 0.51%
[25]
  Dose: 0.61%
[26]
  Dose/g: 0.86%
[27]
  Dose: 0.11% and 0.05%
[28]
  Dose/g: 0.24%
[29]
  Dose: 4.9%
[30]
  Dose: 0.16%
[31]
  Dose: 12.6%
